hDAT+cocaine: human DAT dopamine uptake with cocaine, either direction; Q01959; LLC-PK1 hDAT cells, [14C]-dopamine uptake with cocaine IC80; actives deviate in either direction; B-score at 10 µM; 110,000 tested, 1.3% active; AID 449768;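 active means Z score or B-score, a plate-position-corrected score, falls beyond the plate's 99.7% confidence bounds, in either direction; inactive means both scores lie inside the 99.7% bounds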;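 further: scored against the spread of the other compound wells on the same plate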
AP complement: orthogonal test for alternative complement pathway inhibitors; inhibition, % at 5 µM; AID 1235; Human serum alternative complement pathway, LPS-coated ELISA, C3 deposition; tested in compound mixtures; 62,000 tested, 0.08% active;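 active means inhibition above 30% in each of the two pooled mixtures holding the compound, so the lower value exceeds 30%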;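 further: 0% = serum in Mg-EGTA without compound and 100% = EDTA serum blank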
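Medium: diluted human serum in Mg2+-EGTA GVB++. Assay system: human serum complement alternative pathway, C3 deposition onto LPS. Also added: Plate-bound LPS. Technique: Anti-C3 ELISA, OD 450 nm. Measure: percent inhibition. Incubation: 1 h at 37 °C. Dosing: 5 µM each compound, pools of ten, 50 µM per pool.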
HEK293 NFkB inh: lowers PMA/ionomycin-induced NF-kB signal in HEK293 cells; HEK-293 NF-kB luciferase reporter, luminescence; inhibition, % at 3 µM; 62,000 tested, 0.21% active; AID 465;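 active means inhibition above the mean of all tested compounds plus 3 SD, cut at about 40% in these data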;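 further: 0% = stimulated DMSO wells and 100% = 10 µM reference inhibitor 5653914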
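System: NF-kB luciferase reporter HEK-293 cells | Replication: Single test | Control set: DMSO vs reference inhibitor | Evaluation: % inhibition | Schedule: 1 h pretreatment, 16 h stimulation, 37 °C | Probe or stimulus: PMA with ionomycin | Compound dosing: One dose, 3 µM | Detection: Luciferase luminescence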
E coli RNAP: Escherichia coli RNA polymerase inhibition; inhibition, %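 (tested at 10 µM)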; 62,000 tested, 0.2% active; E. coli RNA polymerase, fluorescence transcription assay; P0A8V2; in the data active means inhibition above about 20%;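 further: 0% = enzyme without compound and 100% = no enzyme blank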
D1 mod: allosteric modulators of human D1 dopamine receptor; HEK293 D1, CRE-luciferase, dopamine EC30 potentiation; actives deviate in either direction; 58,000 tested, 5.9% active; P21728; B-score at 10 µM;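 active means luminescence count or its row- and column-corrected plate score outside the 99.7% band of the plate's sample wells, on either side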
D1 mod confirm: confirmation of human D1 dopamine receptor allosteric modulators. shares compounds with D1 mod. 2,200 tested, 88% active. HEK293 D1 CRE-luciferase, dopamine EC30 potentiation; stronger effect = higher value. luminescence at 10 µM;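 active means luminescence in either of two replicates above the same-plate mean plus 3 SD of the low-dose dopamine control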
D1 no dopamine: activates D1 CRE-luciferase signal without dopamine present. luminescence at 10 µM. shares compounds with D1 mod. HEK293 D1 CRE-luciferase, luminescence, no dopamine; stronger effect = higher value. 1,900 tested, 0.8% active; in the data active means luminescence above about 3900
Isoprot counter: alters isoproterenol CRE-luciferase response in HEK293 cells; shares compounds with D1 mod; HEK293 D1 CRE-luciferase, isoproterenol EC30 counter-screen; calls only at 10 µM; 2,200 tested, 63% active;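 active means luminescence in either replicate above plate mean of wells with a partly effective reference agonist dose plus 3 SD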;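 further: isoproterenol raises cAMP through native beta-adrenoceptor Gs so signal bypasses D1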
* = called active by the depositor. Many of the other results were omitted from the sample, so hits are more common in it than they were.

`O=C(NCCCN1CCN(c2ccccc2F)CC1)C1CCN(S(=O)(=O)N2CCOCC2)CC1` gave hDAT+cocaine -0.23, AP complement 6, HEK293 NFkB inh 11, E coli RNAP 6, D1 mod 14*, D1 mod confirm 15768*, D1 no dopamine 10072* and Isoprot counter active.
For CCCC1C2C(=O)N(c3ccccc3OCC)C(=O)C2ON1c1ccccc1 (stereo unspecified) the results were hDAT+cocaine -1.3.
`Cc1ccc(OCc2nnc(SCC(=O)c3cccc([N+](=O)[O-])c3)n2C)cc1` gave hDAT+cocaine -0.17.
For C=CCn1c(SCC(=O)Nc2ccc(C(=O)OCC)cc2)nnc1-c1cccs1 the results were hDAT+cocaine -0.52, AP complement 1, HEK293 NFkB inh 27, E coli RNAP 10 and D1 mod 0.12.
For COc1ccc(CCNc2nnc(Sc3nnnn3-c3ccccc3)s2)cc1OC the results were hDAT+cocaine 1.8, AP complement -2, HEK293 NFkB inh 13, E coli RNAP 0, D1 mod 5.3*, D1 mod confirm 10264*, D1 no dopamine 1392 and Isoprot counter inactive.
Screening CN(c1ccc(C(=O)NC2CC2)cc1)S(=O)(=O)c1ccccc1 returned hDAT+cocaine -1.2, AP complement 21, HEK293 NFkB inh 2, E coli RNAP -1 and D1 mod 0.0012.
O=C(CSc1nc2ccccc2s1)N1c2ccccc2Sc2ccccc21 was read as hDAT+cocaine 0.76.
Screening COC(=O)N1CCN(c2ccc(OC)cc2)CC1 returned hDAT+cocaine -1.5, AP complement 1, HEK293 NFkB inh 1, E coli RNAP 5 and D1 mod 0.18.
Cc1oc(-c2ccccc2Cl)nc1CSCC(=O)NC1CCCC1 was read as hDAT+cocaine 1.4.
Screening COc1cccc(N2CCN(Cc3nc(N)nc(N4CCCc5ccccc54)n3)CC2)c1 returned hDAT+cocaine 1.9, AP complement 3, HEK293 NFkB inh 6, E coli RNAP 1, D1 mod 4.9*, D1 mod confirm 11368*, D1 no dopamine 1496 and Isoprot counter active.
`Cc1ccc(Nc2nc3c(c(=O)[nH]2)CCCC3)cc1` gave hDAT+cocaine 1.5.
Screening Cn1c(Cn2c(=O)sc3ccccc32)nnc1SCC(=O)N1CCOCC1 returned hDAT+cocaine -1.2, AP complement 23, HEK293 NFkB inh 7, E coli RNAP 4, D1 mod 5.1*, D1 mod confirm 8076*, D1 no dopamine 1508 and Isoprot counter inactive.
`COC(=O)c1ccc(OCC(O)CN2C(=O)NC(C)(C)C2=O)cc1` (stereo unspecified) gave hDAT+cocaine 0.2, AP complement 3, HEK293 NFkB inh 9, E coli RNAP -3, D1 mod 5.8*, D1 mod confirm 6500* and Isoprot counter inactive.
Screening CC(=NCCc1ccccc1)C1=C(O)COC1=O returned hDAT+cocaine -1.2, AP complement -15, HEK293 NFkB inh 3, E coli RNAP -5 and D1 mod 0.082.
`Brc1ccc(-c2nnc3n2CCCCC3)cc1` gave hDAT+cocaine -0.027.
Screening CC(Sc1nc(N2CCOCC2)nc(N2CCOCC2)n1)C(=O)Nc1ccccc1 (stereo unspecified) returned hDAT+cocaine -0.37, AP complement 10, HEK293 NFkB inh 13, E coli RNAP 8 and D1 mod 0.48.
`Cc1ccc(Nc2nc3ccccc3nc2-n2nc(C)cc2C)cc1` gave hDAT+cocaine 0.033.
Screening CCOC(=O)C(C)N1N=C(/C=C/c2ccc(OC)cc2)CCC1=O (stereo unspecified) returned hDAT+cocaine -0.23.
COc1ccc(N=Cc2c(O)[nH]c3ccccc23)cc1 was read as hDAT+cocaine 0.49.
For COc1ccc(-c2nc(-c3cccs3)c(-c3cccs3)[nH]2)cc1O the results were hDAT+cocaine 2, AP complement 13, HEK293 NFkB inh 3, E coli RNAP -2, D1 mod 2.8*, D1 mod confirm 7608, D1 no dopamine 1828 and Isoprot counter inactive.
For Cc1noc(C)c1CSc1cc(C)c2ccccc2n1 the results were hDAT+cocaine 0.75, AP complement 8, HEK293 NFkB inh 12, E coli RNAP 2 and D1 mod 1.4.
For COc1ccc([C@H]2/C=C\CN(Cc3ccc(N(C)C)cc3)[C@@H](C)C(=O)N2Cc2ccc(F)cc2)cc1 the results were hDAT+cocaine -0.31.
`c1cncc(-c2nc(N3CCCCCC3)c3ccccc3n2)c1` gave AP complement 10, HEK293 NFkB inh 24, E coli RNAP 3, D1 mod 12*, D1 mod confirm 14412*, D1 no dopamine 1464 and Isoprot counter active.
For CCOC(=O)c1sc2ccc(S(=O)(=O)N3CCOCC3)cc2c1N the results were hDAT+cocaine -0.99, AP complement 3, HEK293 NFkB inh 0, E coli RNAP 5, D1 mod 6.7*, D1 mod confirm 5484 and Isoprot counter active.
`CC1(C)Cc2c(c(-c3ccccc3)[nH]c(=O)c2C#N)CO1` gave hDAT+cocaine -0.97, AP complement 9, HEK293 NFkB inh 10, E coli RNAP 7, D1 mod 7.2*, D1 mod confirm 17304*, D1 no dopamine 1772 and Isoprot counter active.
Screening c1ccc(Oc2cccc(NC3=NCCC3)c2)cc1 returned hDAT+cocaine -0.063, AP complement 19, HEK293 NFkB inh 6, E coli RNAP 5 and D1 mod 0.41.
`CCOC(=O)c1ccc(N2CN=C3SCC(=O)N3C2)cc1` gave hDAT+cocaine 0.74, AP complement 21, HEK293 NFkB inh 16, E coli RNAP 4, D1 mod 3.1*, D1 mod confirm 5848*, D1 no dopamine 1596 and Isoprot counter inactive.
For O=C(CSc1nc2ccccc2c(=O)n1Cc1ccco1)N1CCCCCC1 the results were hDAT+cocaine -0.78, AP complement 4, HEK293 NFkB inh 6 and E coli RNAP 7.
CC1CCc2c(sc3ncnc(N4CCOCC4)c23)C1 (stereo unspecified) was read as hDAT+cocaine 0.43, AP complement 2, E coli RNAP 9, D1 mod 17*, D1 mod confirm 13928*, D1 no dopamine 1504 and Isoprot counter active.
